Screening data from PubChem BioAssay.
An excerpt weighted towards active compounds, which were near 0.99% of everything screened.
CASP6 VEID inh: blocks human caspase-6 cleavage activity; P55212; purified caspase-6, Z-VEID-R110 cleavage fluorescence; inhibition, % at 12.5 µM; 350,000 compounds, 0.53% hits;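 active = mean inhibition across replicates at least about 35%, with every replicate also reaching that limit, limit read from the data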
GC-B act: GC-B (human) receptor activation; P20594; HEK293-GC-B cells, CNP EC30, cGMP TR-FRET; 0% at EC30 CNP, 100% saturating CNP; activation, % at 10 µM; 370,000 compounds, 0.11% hits; AID 1920062;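 active = activation at 10 µM reaching about 35% in either raw or pattern-adjusted values, limit read from the data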
GC-A act: GC-A (human) enzyme activation; activation, % at 10 µM; 370,000 compounds, 0.14% hits; AID 1671463; HEK293 GC-A cells, cGMP TR-FRET, EC30 ANP; 0% at EC30 ANP, 100% saturating ANP; P16066; in the data active = activation above about 40%
NSD2 HMT inh: NSD2 (human) methyltransferase inhibition; 310,000 compounds, 0.54% hits; O96028; inhibition, % at 12.5 µM; NSD2 peptide methylation, AlphaScreen, 120 min; in the data active = inhibition above about 50%
Target sequence (O96028 whole entry, looked up): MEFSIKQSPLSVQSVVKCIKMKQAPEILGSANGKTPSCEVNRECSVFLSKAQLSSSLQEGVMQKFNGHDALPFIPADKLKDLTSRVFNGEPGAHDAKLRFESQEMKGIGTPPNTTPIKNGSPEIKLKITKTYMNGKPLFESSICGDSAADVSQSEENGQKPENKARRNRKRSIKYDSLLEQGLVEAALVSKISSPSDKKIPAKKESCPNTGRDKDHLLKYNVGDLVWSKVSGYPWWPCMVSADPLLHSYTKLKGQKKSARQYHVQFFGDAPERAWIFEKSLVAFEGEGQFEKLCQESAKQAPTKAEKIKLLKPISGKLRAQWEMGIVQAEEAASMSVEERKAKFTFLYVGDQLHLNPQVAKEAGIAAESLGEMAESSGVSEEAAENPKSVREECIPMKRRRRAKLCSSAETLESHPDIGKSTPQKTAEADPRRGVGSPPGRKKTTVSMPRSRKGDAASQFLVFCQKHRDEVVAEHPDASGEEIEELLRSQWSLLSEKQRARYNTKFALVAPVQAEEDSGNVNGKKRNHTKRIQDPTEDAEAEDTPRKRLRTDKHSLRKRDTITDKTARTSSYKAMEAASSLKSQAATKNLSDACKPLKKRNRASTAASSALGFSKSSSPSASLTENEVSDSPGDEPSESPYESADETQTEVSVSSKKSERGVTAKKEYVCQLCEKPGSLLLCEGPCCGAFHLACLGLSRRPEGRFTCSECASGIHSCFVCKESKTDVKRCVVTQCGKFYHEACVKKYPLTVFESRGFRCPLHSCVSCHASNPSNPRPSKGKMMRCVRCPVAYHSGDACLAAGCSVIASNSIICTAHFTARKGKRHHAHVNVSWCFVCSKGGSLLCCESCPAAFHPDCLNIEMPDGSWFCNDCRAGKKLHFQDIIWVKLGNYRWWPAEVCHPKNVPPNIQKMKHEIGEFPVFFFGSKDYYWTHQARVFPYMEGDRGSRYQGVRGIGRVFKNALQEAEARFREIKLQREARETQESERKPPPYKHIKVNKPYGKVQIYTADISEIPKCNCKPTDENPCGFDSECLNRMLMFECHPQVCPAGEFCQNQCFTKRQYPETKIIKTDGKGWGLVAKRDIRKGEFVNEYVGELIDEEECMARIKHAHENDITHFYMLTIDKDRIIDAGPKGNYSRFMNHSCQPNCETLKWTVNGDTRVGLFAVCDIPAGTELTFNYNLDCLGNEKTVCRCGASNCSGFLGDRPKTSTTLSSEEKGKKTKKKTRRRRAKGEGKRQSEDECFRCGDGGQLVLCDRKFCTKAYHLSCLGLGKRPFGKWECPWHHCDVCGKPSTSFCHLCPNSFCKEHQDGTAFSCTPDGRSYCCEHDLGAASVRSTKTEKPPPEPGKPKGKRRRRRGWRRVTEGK
CaV13 FRET inh: Primary screen for inhibitors of IQ motif and Ca2+-dependent inactivation inhibitor domain binding in CACNA1D, Förster resonance energy transfer in living cells, … | 340,000 compounds, 0.098% hits | HEK cells, CFP/YFP FRET ICDI-IQ, plate reader, 10 min; percent FRET-ratio fall versus neutral wells | inhibition, % at 12.3 µM;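 active = mean replicate inhibition of at least 30% and at least 1% of replicates passing that level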
FN deposit inh: fibronectin deposition inhibition; AH1F fibroblasts, Alexa488-fibronectin deposition fluorescence, overnight; inhibition, % at 12.6 µM; 350,000 compounds, 0.086% hits;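 active = mean inhibition across replicates of 30% or more, regardless of how many single replicates reach that level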
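Schedule: 1 h cell adhesion before compound, then overnight fibronectin incubation; test system: AH1F fibroblast monolayer depositing Alexa488-labelled fibronectin into matrix; quantity: 10000 AH1F cells per well; probe or stimulus: fluorescent fibronectin at 24 nM final; signal: fluorescence, ex 485 nm, em 525 nm; evaluation: percent inhibition as loss of matrix-bound fibronectin fluorescence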
AlphaScreen art: interferes with AlphaScreen signal, flagging NSD2 false positives. shares compounds with NSD2 HMT inh. AlphaScreen artifact counterscreen, preloaded methylated H4 peptide. AC35, µM (series often up to 10 µM). 1,500 compounds, 9.4% hits; call rule not given here
Numbers stand for hits.

Results for Cc1ccc(S(=O)(=O)N(C)C[C@@H]2OCCCC[C@H](C)Oc3ccc(NC(=O)CCC(F)(F)F)cc3C(=O)N([C@H](C)CO)C[C@@H]2C)cc1 ?
CASP6 VEID inh: inactive; FN deposit inh: inactive

What do the screens show for `CCOc1ccc2nc3cc(N=Nc4ccc(N)nc4N)ccc3c(N)c2c1`?
NSD2 HMT inh: 59; AlphaScreen art: inactive

How did O=C1Nc2cc(S(=O)(=O)N3CCCC3)ccc2N2CCCC12 (stereo unspecified) do in these assays?
GC-B act: inactive; GC-A act: inactive; CaV13 FRET inh: inactive

What do the screens show for `CC(=O)N1CCN(c2ccccc2NC(=O)c2ccc3ccccc3c2)CC1`?
CASP6 VEID inh: inactive; GC-B act: inactive; GC-A act: inactive; NSD2 HMT inh: 53; CaV13 FRET inh: inactive; FN deposit inh: inactive; AlphaScreen art: inactive

How did S=c1[nH]nc2ccccn12 do in these assays?
CASP6 VEID inh: inactive; GC-B act: inactive; GC-A act: inactive; CaV13 FRET inh: inactive; FN deposit inh: inactive

How did O=C(O)CN1C(=O)/C(=C\c2cc(Br)ccc2OCc2ccc(F)cc2)SC1=S do in these assays?
CASP6 VEID inh: 38.5; GC-B act: inactive; GC-A act: inactive; NSD2 HMT inh: 103.9; CaV13 FRET inh: inactive; FN deposit inh: inactive; AlphaScreen art: inactive

What do the screens show for `Nn1cnnc1N/N=C/c1ccc(Cl)c([N+](=O)[O-])c1`?
CASP6 VEID inh: inactive; GC-B act: inactive; GC-A act: inactive; NSD2 HMT inh: 116; CaV13 FRET inh: inactive; FN deposit inh: inactive; AlphaScreen art: inactive

What do the screens show for `C[C@@H]1CN([C@H](C)CO)C(=O)c2cc(NC(=O)Cc3ccccc3)ccc2O[C@H]1CN(C)C(=O)NC1CCCCC1`?
CASP6 VEID inh: inactive; FN deposit inh: inactive

What do the screens show for `O=C(O)CCN1C(=O)/C(=C/c2ccc(-c3nc4ccccc4s3)o2)SC1=S`?
GC-B act: inactive; GC-A act: inactive; NSD2 HMT inh: inactive; CaV13 FRET inh: inactive

What do the screens show for `COc1ccc(CCNC(=O)CN2C(=O)C(=O)N(C3CCCC3)C2=O)cc1OC`?
CASP6 VEID inh: inactive; GC-B act: inactive; GC-A act: inactive; NSD2 HMT inh: 55; CaV13 FRET inh: inactive; FN deposit inh: inactive; AlphaScreen art: inactive

How did CSc1ncccc1C(=O)OCC(=O)N1CC2(C)CC1CC(C)(C)C2 (stereo unspecified) do in these assays?
CASP6 VEID inh: inactive; GC-B act: inactive; GC-A act: inactive; NSD2 HMT inh: 53; CaV13 FRET inh: inactive; FN deposit inh: inactive; AlphaScreen art: inactive

How did CCCNC(=O)[C@H]1N[C@H]2c3ccc(-c4cccc(F)c4)c(=O)n3C[C@H]2[C@@H]1CO do in these assays?
CASP6 VEID inh: inactive

How did Cc1noc(C)c1NC(=O)N(C)C[C@@H]1Oc2ccc(NC(=O)CCCCCC(=O)Nc3ccccc3N)cc2C(=O)N([C@@H](C)CO)C[C@@H]1C do in these assays?
CASP6 VEID inh: inactive

Results for CCN(CC)CCC(=O)c1ccc(F)cc1 ?
CASP6 VEID inh: inactive; GC-B act: inactive; GC-A act: 74.3; NSD2 HMT inh: 59.5; CaV13 FRET inh: inactive; FN deposit inh: inactive; AlphaScreen art: inactive

Results for Cc1ccnc(Nc2nc(-c3ccccc3)cs2)c1 ?
CASP6 VEID inh: inactive; GC-B act: inactive; GC-A act: inactive; NSD2 HMT inh: inactive; CaV13 FRET inh: inactive; FN deposit inh: inactive

How did Cc1cc(=O)n(-c2ccc3ccccc3n2)[nH]1 do in these assays?
GC-B act: inactive; GC-A act: inactive; NSD2 HMT inh: 85.9; CaV13 FRET inh: inactive; FN deposit inh: inactive; AlphaScreen art: inactive

Results for C[C@@H]1CCCCO[C@H](CN(C)S(=O)(=O)c2ccccc2)[C@@H](C)CN([C@@H](C)CO)C(=O)c2cc(NC(=O)Nc3ccccc3)ccc2O1 ?
CASP6 VEID inh: inactive; FN deposit inh: inactive

How did Oc1ccccc1/C=N/Nc1cc(N2CCCC2)nc(N2CCCC2)n1 do in these assays?
GC-B act: inactive; GC-A act: inactive; NSD2 HMT inh: 54; CaV13 FRET inh: inactive; FN deposit inh: inactive; AlphaScreen art: inactive

What do the screens show for `N#CC1=C(N)Oc2cc(N)ccc2C1c1ccc(F)cc1` (stereo unspecified)?
GC-B act: inactive; GC-A act: inactive; NSD2 HMT inh: inactive; CaV13 FRET inh: inactive; FN deposit inh: inactive

How did CC(=O)N=Cc1c(C)c(C#N)c(=O)n(C)c1O do in these assays?
CASP6 VEID inh: inactive; GC-B act: inactive; GC-A act: inactive; NSD2 HMT inh: 100.7; CaV13 FRET inh: inactive; FN deposit inh: inactive; AlphaScreen art: inactive

What do the screens show for `Oc1ccc(/C=N/Nc2cc(N3CCOCC3)nc(N3CCOCC3)n2)cc1O`?
CASP6 VEID inh: inactive; GC-B act: inactive; GC-A act: inactive; NSD2 HMT inh: 106; CaV13 FRET inh: inactive; FN deposit inh: inactive; AlphaScreen art: inactive

How did Cc1ccc(-n2nc(C(=O)NCc3ccc(C)o3)c3c4ccccc4n(C)c3c2=O)cc1 do in these assays?
GC-B act: inactive; GC-A act: inactive; NSD2 HMT inh: 53; CaV13 FRET inh: inactive; FN deposit inh: inactive; AlphaScreen art: inactive

How did CNC(=O)C[C@@H]1CC[C@@H]2[C@H](COc3ccc(NS(=O)(=O)c4ccccc4C)cc3C(=O)N2C)O1 do in these assays?
CASP6 VEID inh: inactive; FN deposit inh: inactive

What do the screens show for `COc1ccc(S(=O)(=O)CCC(=O)NCc2ccc(C)o2)cc1`?
CASP6 VEID inh: inactive; GC-B act: inactive; GC-A act: inactive; CaV13 FRET inh: inactive; FN deposit inh: inactive

Results for COCCNC(=O)C[C@H]1C[C@H]2c3cc(NC(=O)Nc4ccccc4)ccc3O[C@H]2[C@@H](CO)O1 ?
CASP6 VEID inh: inactive; FN deposit inh: inactive

Results for C[C@H]1CCCCO[C@H](CN(C)C(=O)Cc2ccccc2)[C@@H](C)CN([C@@H](C)CO)C(=O)c2cc(NC(=O)Nc3ccccc3)ccc2O1 ?
CASP6 VEID inh: inactive; FN deposit inh: inactive

Results for Cc1ccc(S(=O)(=O)Nc2ccc3c(c2)C(=O)N([C@H](C)CO)C[C@H](C)[C@@H](CN(C)S(=O)(=O)c2c(C)noc2C)OCCCC[C@H](C)O3)cc1 ?
CASP6 VEID inh: inactive; FN deposit inh: inactive

How did Cc1sc2nc[nH]c(=S)c2c1-c1ccccc1 do in these assays?
CASP6 VEID inh: inactive; GC-B act: inactive; GC-A act: inactive; NSD2 HMT inh: 86; CaV13 FRET inh: inactive; FN deposit inh: inactive; AlphaScreen art: inactive
